Test results reported in ChEMBL document CHEMBL4049449, “Discovery of a Novel Class of Survival Motor Neuron 2 Splicing Modifiers for the Treatment of Spinal Muscular Atrophy” (J Med Chem, 2017).
In brackets after ≈: the same amount, converted by molar mass.

What was measured:
Mus musculus [1] = assay: Induction of SMN protein levels in C/C-Allele SMA FVB mouse brain at 1 mg/kg, po qd for 10 days measured 1 hr post last dose by HTRF assay relative to control; assay type: functional
In short: (§1)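 Adult C/C-allele SMA mice dosed orally once daily for 10 days at 1, 3 or 10 mg/kg. SMN protein in brain and quadriceps was expressed as % increase over vehicle-treated animals.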

Mus musculus [2] = assay: Unbound AUC in neonatal […] FVB mouse plasma at 3 mg/kg, ip qd administered from postnatal day 3 to day 9 by LC-MS/MS analysis; assay type: ADME, organism-based; conditions: in vivo
In short: (§2)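 Plasma AUC determined in a satellite group of neonatal (P10) wild-type mice dosed ip. Free AUC was calculated using the free fraction measured in serum from adult mice.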

Salmonella typhimurium [3] = assay: Genotoxicity in Salmonella typhimurium TA1535 in presence of rat liver S9 fraction by Ames test; assay type: toxicity; conditions: salmonella enterica subsp. enterica serovar typhimurium
In short: (§3)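 Ames plate incorporation: strains grown overnight at 37 °C in nutrient broth (TA102 with 0.3 μg/mL tetracycline). Compound at 20–2000 μg/plate in top agar with histidine/biotin, plus rat liver S9 mix (NADP, glucose 6-phosphate, KCl, MgCl2, pH 7.4 phosphate). Vogel–Bonner plates incubated 37 °C, 2 days; colonies counted by image analysis. Positive: dose-dependent ≥2-fold (TA1535, TA98) or ≥1.5-fold (TA97, TA100, TA102) rise over background.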

Salmonella typhimurium [4] = assay: Genotoxicity in Salmonella typhimurium TA102 in presence of rat liver S9 fraction by Ames test; assay type: toxicity; conditions: salmonella enterica subsp. enterica serovar typhimurium; in short: as §3
[5] = Fraction unbound in human plasma; assay type: ADME, cell-free
Salmonella typhimurium [6] = assay: Genotoxicity in Salmonella typhimurium TA100 in presence of rat liver S9 fraction by Ames test; assay type: toxicity; conditions: salmonella enterica subsp. enterica serovar typhimurium; in short: as §3
[7] = Total AUC in neonatal wild type FVB mouse plasma at 3 mg/kg, ip qd for 10 days by LC-MS/MS analysis; assay type: ADME, organism-based; design: dose 3 mg/kg, route intraperitoneal, time AUCmax; in short: as §2
P-gp = assay: Substrate activity at mouse P-gp assessed as efflux ratio; assay type: ADME; conditions: not told
Mus musculus [8] = assay: Induction of SMN protein levels in C/C-Allele SMA FVB mouse quadriceps muscle at 3 mg/kg, po qd for 10 days measured 1 hrs post last dose by HTRF assay relative to control; assay type: functional; in short: as §1
Mus musculus [9] = assay: Induction of SMN protein levels in neonatal delta7 FVB mouse brain at 0.3 mg/kg, ip qd administered from postnatal day 3 to day 9 measured 1 hr post last dose by HTRF assay relative to control; assay type: functional
Mus musculus [10] = assay: Induction of SMN protein levels in C/C-Allele SMA FVB mouse quadriceps muscle administered as po qd for 10 days measured 1 hr post last dose by HTRF assay; assay type: functional, organism-based; in short: as §1
Mus musculus [11] = assay: Induction of SMN protein levels in C/C-Allele SMA FVB mouse quadriceps muscle at 1 mg/kg, po qd for 10 days measured 1 hrs post last dose by HTRF assay relative to control; assay type: functional; in short: as §1
Mus musculus [12] = assay: Induction of SMN protein levels in C/C-Allele SMA FVB mouse brain at 10 mg/kg, po qd for 10 days measured 1 hr post last dose by HTRF assay relative to control; assay type: functional; in short: as §1
Salmonella typhimurium [13] = assay: Genotoxicity in Salmonella typhimurium TA97 in presence of rat liver S9 fraction by Ames test; assay type: toxicity; conditions: salmonella enterica subsp. enterica serovar typhimurium; in short: as §3
Mus musculus [14] = assay: Induction of SMN protein levels in neonatal delta7 FVB mouse quadriceps muscle at 3 mg/kg, ip qd administered from postnatal day 3 to day 9 measured 1 hr post last dose by HTRF assay relative to control; assay type: functional
Mus musculus [15] = assay: Induction of SMN protein levels in neonatal delta7 FVB mouse quadriceps muscle administered as ip qd from postnatal day 3 to day 9 measured 1 hr post last dose by HTRF assay relative to control; assay type: functional, organism-based
Mus musculus [16] = assay: Induction of SMN protein levels in C/C-Allele SMA FVB mouse brain administered as po qd for 10 days measured 1 hr post last dose by HTRF assay; assay type: functional, organism-based; in short: as §1
[17] = Substrate activity at human P-gp; assay type: ADME
Mus musculus [18] = assay: Induction of SMN protein levels in neonatal delta7 FVB mouse brain administered as ip qd from postnatal day 3 to day 9 measured 1 hr post last dose by HTRF assay relative to control; assay type: functional, organism-based
Mus musculus [19] = assay: Unbound AUC in C/C-Allele SMA FVB mouse plasma at 10 mg/kg, po qd for 10 days by LC-MS/MS analysis; assay type: ADME, organism-based; conditions: in vivo, 240 h
[20] = Fraction unbound in mouse plasma; assay type: ADME, cell-free
Mus musculus [21] = assay: Induction of SMN protein levels in C/C-Allele SMA FVB mouse quadriceps muscle at 10 mg/kg, po qd for 10 days measured 1 hrs post last dose by HTRF assay relative to control; assay type: functional; in short: as §1
Homo sapiens [22] = organism: Homo sapiens; assay: Modulation of patient derived full length SMN2 pre mRNA splicing assessed as restoration of functional SMN2 to protein level
Mus musculus [23] = assay: Induction of SMN protein levels in neonatal delta7 FVB mouse brain at 3 mg/kg, ip qd administered from postnatal day 3 to day 9 measured 1 hr post last dose by HTRF assay relative to control; assay type: functional
Salmonella typhimurium [24] = assay: Genotoxicity in Salmonella typhimurium TA98 in presence of rat liver S9 fraction by Ames test; assay type: toxicity; conditions: salmonella enterica subsp. enterica serovar typhimurium; in short: as §3
Mus musculus [25] = assay: Induction of SMN protein levels in neonatal delta7 FVB mouse brain at 1 mg/kg, ip qd administered from postnatal day 3 to day 9 measured 1 hr post last dose by HTRF assay relative to control; assay type: functional
Homo sapiens [26] = organism: Homo sapiens; assay: Modulation of patient derived full length SMN2 pre mRNA splicing assessed as inclusion of exon 7
[27] = Total AUC in wild type FVB mouse plasma at 10 mg/kg, po qd for 10 days by LC-MS/MS analysis; assay type: ADME, organism-based; design: dose 10 mg/kg, route oral, time AUCmax
[28] = Ratio of drug level in wild type FVB mouse brain to plasma at 10 mg/kg, po; assay type: ADME, organism-based; conditions: read-out: BPR
Mus musculus [29] = assay: Induction of SMN protein levels in neonatal delta7 FVB mouse quadriceps muscle at 0.3 mg/kg, ip qd administered from postnatal day 3 to day 9 measured 1 hr post last dose by HTRF assay relative to control; assay type: functional
Mus musculus [30] = assay: Induction of SMN protein levels in C/C-Allele SMA FVB mouse brain at 3 mg/kg, po qd for 10 days measured 1 hr post last dose by HTRF assay relative to control; assay type: functional; in short: as §1
Mus musculus [31] = assay: Induction of SMN protein levels in neonatal delta7 FVB mouse quadriceps muscle at 1 mg/kg, ip qd administered from postnatal day 3 to day 9 measured 1 hr post last dose by HTRF assay relative to control; assay type: functional
[32] = Stability at various pH levels assessed as amide bond hydrolysis; assay type: physicochemical
[33] = Permeability of the compound by PAMPA; assay type: physicochemical; conditions: read-out: permeability
In short: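 Parallel artificial membrane permeability: phospholipid-coated filter plate sandwiched between donor compound/buffer and acceptor buffer. Donor concentration at start was compared with donor and acceptor concentrations at end time, giving Pe (10−6 cm/s); membrane retention was also determined.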

Plasma [34] = assay: Drug metabolism in mouse plasma assessed as amide bond hydrolysis at 1 uM after 15 to 300 mins by LC-MS/MS analysis; assay type: ADME, cell-free
[35] = Glutathione reactivity assessed as GSH adduct formation
Plasma [36] = assay: Drug metabolism in human plasma assessed as amide bond hydrolysis at 1 uM after 15 to 300 mins by LC-MS/MS analysis; assay type: ADME, cell-free
[37] = Octanol-phosphate buffer partition co-efficient, log D of the compound at pH 7.4 after 24 hrs by shake flask method; assay type: physicochemical
In short: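 CAMDIS shake-flask variant: PVDF membranes impregnated with 1-octanol dipped in 25 mM phosphate buffer pH 7.4 containing compound, shaken 24 h at 23 °C. Two octanol/water ratios were run for hydrophilic or lipophilic compounds. Aqueous concentration was measured by LC/MS with and without octanol, and log D was calculated from the difference and the phase ratio.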

hERG (KCNH2) = hERG (KCNH2) (Homo sapiens, UniProt Q12809); assay: Inhibition of human ERG channel
Cytochrome P450 3A4 = Cytochrome P450 3A4 (Homo sapiens, UniProt P08684); assay: Inhibition of CYP3A4 (unknown origin); assay type: ADME
[38] = Solubility of the compound in phosphate buffer solution at pH 6.5 by HPLC-UV analysis; assay type: physicochemical
In short: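 Lysa: duplicate samples from 10 mM DMSO stocks, DMSO evaporated, residue taken up in 0.05 M phosphate buffer pH 6.5, stirred 1 h, shaken 2 h, left overnight, filtered. Filtrate and its 1/10 dilution were read by direct UV or HPLC-UV against a four-point calibration; range 0–666 μg/mL for MW 500.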

Cytochrome P450 2D6 = Cytochrome P450 2D6 (Homo sapiens, UniProt P10635); assay: Inhibition of CYP2D6 (unknown origin); assay type: ADME
Plasma [39] = assay: Drug metabolism in rat plasma assessed as amide bond hydrolysis at 1 uM after 15 to 300 mins by LC-MS/MS analysis; assay type: ADME, cell-free
Cytochrome P450 2C9 = Cytochrome P450 2C9 (Homo sapiens, UniProt P11712); assay: Inhibition of CYP2C9 (unknown origin); assay type: ADME
Sequence of Cytochrome P450 2C9 (P11712 whole entry): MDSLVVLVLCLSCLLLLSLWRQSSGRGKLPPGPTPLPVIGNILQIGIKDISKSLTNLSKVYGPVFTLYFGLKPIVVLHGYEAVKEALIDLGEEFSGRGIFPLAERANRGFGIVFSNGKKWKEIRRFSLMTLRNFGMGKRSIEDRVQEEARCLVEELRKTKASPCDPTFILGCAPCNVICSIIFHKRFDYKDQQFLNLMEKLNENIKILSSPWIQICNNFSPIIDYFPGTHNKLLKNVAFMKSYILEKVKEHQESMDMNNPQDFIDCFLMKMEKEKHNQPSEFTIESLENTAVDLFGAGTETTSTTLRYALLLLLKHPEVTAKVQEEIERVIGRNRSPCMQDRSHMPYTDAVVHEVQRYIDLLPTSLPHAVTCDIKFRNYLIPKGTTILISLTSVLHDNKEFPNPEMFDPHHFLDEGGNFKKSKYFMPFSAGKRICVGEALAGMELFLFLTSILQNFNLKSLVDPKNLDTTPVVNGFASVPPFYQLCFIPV

Sequence of hERG (KCNH2) (Q12809 whole entry): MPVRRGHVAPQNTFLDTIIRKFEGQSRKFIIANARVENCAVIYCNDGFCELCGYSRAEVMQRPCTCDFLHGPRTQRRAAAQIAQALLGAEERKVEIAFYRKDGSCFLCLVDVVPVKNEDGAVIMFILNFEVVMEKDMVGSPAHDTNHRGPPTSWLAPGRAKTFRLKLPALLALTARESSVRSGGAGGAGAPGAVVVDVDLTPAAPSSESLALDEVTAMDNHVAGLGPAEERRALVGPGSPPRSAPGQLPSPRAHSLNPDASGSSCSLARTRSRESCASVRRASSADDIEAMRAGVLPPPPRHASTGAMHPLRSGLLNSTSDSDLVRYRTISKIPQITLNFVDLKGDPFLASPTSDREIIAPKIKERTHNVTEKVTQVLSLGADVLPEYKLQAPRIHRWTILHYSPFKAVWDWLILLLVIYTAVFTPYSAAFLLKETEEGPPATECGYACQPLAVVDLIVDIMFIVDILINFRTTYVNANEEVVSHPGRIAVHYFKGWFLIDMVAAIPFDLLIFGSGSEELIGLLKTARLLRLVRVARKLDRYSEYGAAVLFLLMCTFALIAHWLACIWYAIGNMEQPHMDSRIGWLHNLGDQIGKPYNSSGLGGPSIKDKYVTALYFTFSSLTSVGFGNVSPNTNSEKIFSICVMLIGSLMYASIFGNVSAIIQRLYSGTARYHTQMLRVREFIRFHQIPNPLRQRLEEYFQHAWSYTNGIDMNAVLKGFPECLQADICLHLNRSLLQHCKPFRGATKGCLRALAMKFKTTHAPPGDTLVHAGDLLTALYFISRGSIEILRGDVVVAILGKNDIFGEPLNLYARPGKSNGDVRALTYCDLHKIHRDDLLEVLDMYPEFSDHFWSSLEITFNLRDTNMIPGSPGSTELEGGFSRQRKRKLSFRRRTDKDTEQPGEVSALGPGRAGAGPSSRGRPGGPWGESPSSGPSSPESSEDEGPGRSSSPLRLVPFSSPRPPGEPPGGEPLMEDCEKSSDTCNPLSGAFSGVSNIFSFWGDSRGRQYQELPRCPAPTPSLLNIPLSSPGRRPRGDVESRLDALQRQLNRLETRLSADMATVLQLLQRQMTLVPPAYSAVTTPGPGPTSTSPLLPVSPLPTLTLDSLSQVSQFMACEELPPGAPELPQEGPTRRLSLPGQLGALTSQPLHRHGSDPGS
Sequence of Cytochrome P450 2D6 (P10635 whole entry): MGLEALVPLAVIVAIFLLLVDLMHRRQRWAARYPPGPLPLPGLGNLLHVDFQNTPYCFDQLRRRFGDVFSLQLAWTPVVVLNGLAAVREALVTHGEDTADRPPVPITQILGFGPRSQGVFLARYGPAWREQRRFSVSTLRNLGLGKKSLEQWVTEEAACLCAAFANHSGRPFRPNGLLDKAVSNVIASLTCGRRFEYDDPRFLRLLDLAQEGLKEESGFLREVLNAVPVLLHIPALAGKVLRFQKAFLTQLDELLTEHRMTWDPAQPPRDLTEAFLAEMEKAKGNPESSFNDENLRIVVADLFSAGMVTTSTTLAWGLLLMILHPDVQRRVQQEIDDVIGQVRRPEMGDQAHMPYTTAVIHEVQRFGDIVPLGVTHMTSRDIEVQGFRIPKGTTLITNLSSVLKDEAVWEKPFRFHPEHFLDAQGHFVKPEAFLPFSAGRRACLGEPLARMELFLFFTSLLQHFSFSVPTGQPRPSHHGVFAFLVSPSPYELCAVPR
Sequence of Cytochrome P450 3A4 (P08684 whole entry): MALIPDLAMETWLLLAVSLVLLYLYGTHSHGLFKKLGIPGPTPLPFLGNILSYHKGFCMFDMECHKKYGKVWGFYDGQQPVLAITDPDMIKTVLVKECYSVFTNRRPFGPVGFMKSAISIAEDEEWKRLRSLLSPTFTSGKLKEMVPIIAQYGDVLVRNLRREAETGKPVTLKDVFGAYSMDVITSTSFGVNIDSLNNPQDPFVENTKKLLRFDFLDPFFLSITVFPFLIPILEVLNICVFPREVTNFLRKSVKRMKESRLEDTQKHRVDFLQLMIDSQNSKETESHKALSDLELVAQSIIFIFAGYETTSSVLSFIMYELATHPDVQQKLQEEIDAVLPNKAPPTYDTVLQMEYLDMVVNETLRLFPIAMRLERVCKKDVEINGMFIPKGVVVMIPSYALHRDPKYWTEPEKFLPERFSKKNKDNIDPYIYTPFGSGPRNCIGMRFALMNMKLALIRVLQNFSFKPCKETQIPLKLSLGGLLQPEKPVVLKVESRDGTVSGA

With `Cc1cn2cc(NC(=O)c3ccc(N4CCNC(C)C4)cc3F)nc2c(C)n1` (stereo unspecified) the Activity (Mus musculus [1]) was 0%, the fAUC (Mus musculus [2]) was 0.79 µg·h/mL and the Activity (Salmonella typhimurium [3]) was “Toxic”. For the same molecule, the Activity (Salmonella typhimurium [4]) was “Toxic”, the fraction unbound [5] was 0.186 and the Activity (Salmonella typhimurium [6]) was “Toxic”. For the same molecule, the AUC at 240 h [7] was 3.9 µg·h/mL, the efflux ratio (P-gp) was 4.1 and the Activity (Mus musculus [8]) was 54%. The Activity (Mus musculus [9]) was 24%, the Activity (Mus musculus [10]) was “Dose-dependent effect” and the Activity (Mus musculus [11]) was 13%. The Activity (Mus musculus [12]) was 102%, the Activity (Salmonella typhimurium [13]) was “Toxic” and the Activity (Mus musculus [14]) was 140%. The Activity (Mus musculus [15]) was “Dose-dependent effect”, the Activity (Mus musculus [16]) was “Dose-dependent effect” and the Activity [17] was “Not Active”. For the same molecule, the Activity (Mus musculus [18]) was “Dose-dependent effect”, the fAUC (Mus musculus [19]) was 1.58 µg·h/mL and the fraction unbound [20] was 0.197. For the same molecule, the Activity (Mus musculus [21]) was 152%, the EC1.5 (Homo sapiens [22]) was 98 nM and the Activity (Mus musculus [23]) was 150%. For the same molecule, the Activity (Salmonella typhimurium [24]) was “Toxic”, the Activity (Mus musculus [25]) was 75% and the EC1.5 (Homo sapiens [26]) was 52 nM. The AUC at 240 h [27] was 7.9 µg·h/mL, the Kp [28] was 3.4 and the Activity (Mus musculus [29]) was 14%. For the same molecule, the Activity (Mus musculus [30]) was 24% and the Activity (Mus musculus [31]) was 24%.

With `Cc1cn2cc(NC(=O)c3ccc(N4CCN(C)CC4)cc3)nc2c(C)n1` the Activity (Salmonella typhimurium [3]) was “Non-Toxic”, the Activity (Salmonella typhimurium [4]) was “Non-Toxic” and the Stability [32] was “Stable”. For the same molecule, the Activity (Salmonella typhimurium [6]) was “Non-Toxic”, the Papp [33] was 23.8 nm/s and the Stability (Plasma [34]) was “Stable”. The Activity (Salmonella typhimurium [13]) was “Non-Toxic”, the Stability [35] was “Stable” and the Stability (Plasma [36]) was “Stable”. For the same molecule, the logD at 24 h [37] was 2, the IC20 (hERG (KCNH2)) was > 10 µM and the IC50 (Cytochrome P450 3A4) was > 50 µM. For the same molecule, the EC1.5 (Homo sapiens [22]) was 3950 nM, the solubility [38] was 0.111 mg/mL (≈ 305 µM) and the IC50 (Cytochrome P450 2D6) was > 50 µM. For the same molecule, the Activity (Salmonella typhimurium [24]) was “Non-Toxic”, the Stability (Plasma [39]) was “Stable” and the EC1.5 (Homo sapiens [26]) was 660 nM. For the same molecule, the IC50 (Cytochrome P450 2C9) was > 50 µM.
